Test results: ChEMBL document CHEMBL1133159, “Conformationally constrained analogues of diacylglycerol (DAG). 17. Contrast between sn-1 and sn-2 DAG lactones in binding to protein kinase C” (J Med Chem, 2000)

Key:
[1] = target: T1, Protein kinase C alpha type (Homo sapiens, UniProt P17252); experiment: Affinity for protein kinase-C alpha (PK-C alpha)
Method in brief: (§1)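 Competitive displacement of bound [20-3H]phorbol 12,13-dibutyrate (PDBU) from recombinant single-isozyme PK-Cα in the presence of phosphatidylserine. ID50 was obtained by fitting the inhibition data points to a theoretical noncooperative competition curve.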

[2] = target: T1, Protein kinase C alpha type; experiment: Affinity for protein kinase C alpha; method in brief: as §1
[3] = Partition coefficient (logP); assay type: physicochemical; details: octanol/water

Structure (SMILES) | Ki [1] [µM] | Ki [2] [µM] | logP [3]
CC(C)C(C/C=C1/CC([C@H](CO)OC(=O)CC(C(C)C)C(C)C)OC1=O)C(C)C (stereo not given in full) | 0.327 |  | 
CCCCCCCC/C=C1\CC([C@H](CO)OC(=O)CCCCCCCC)OC1=O (stereo not given in full) | 1.2 | 1.2 | 6.3
CCCCCCCCC(=O)O[C@@H](CO)C1C/C(=C\CC(C(C)C)C(C)C)C(=O)O1 (stereo not given in full) | 1.09 |  | 6.08
CCCCCCCCCCCCCC(=O)O[C@@H](CO)C1CCC(=O)O1 (stereo not given in full) | 1 | 1 | 
CCCCCCCCC/C=C1/CC(CO)(COC(=O)CC(C)C)OC1=O (stereo not given) |  | 0.013 | 
CCCCCCCCC(=O)O[C@@H](CO)C1C/C(=C/CC(C(C)C)C(C)C)C(=O)O1 (stereo not given in full) | 0.499 |  | 
CCCCCCCC/C=C1/CC([C@H](CO)OC(=O)CCCCCCCC)OC1=O (stereo not given in full) | 1.76 | 1.76 | 
CCCCCCCC/C=C1/CC([C@H](CO)OC(=O)CC(C)C)OC1=O (stereo not given in full) |  | 0.565 | 
CCCCCCCCCC(=O)OCC1(CO)C/C(=C/CC(C)C)C(=O)O1 (stereo not given) |  | 0.0023 | 
CCCCCCCC/C=C1\CC([C@H](CO)OC(=O)CC(C)C)OC1=O (stereo not given in full) |  | 0.579 | 
CCCCCCC/C=C/CCCCCCC/C=C1/CC(CO)(COC(C)=O)OC1=O (stereo not given) |  | 0.024 | 
CC(C)C(C/C=C1\CC([C@H](CO)OC(=O)CC(C(C)C)C(C)C)OC1=O)C(C)C (stereo not given in full) | 0.679 |  | 5.86
CCCCCCCC/C=C/CCCCCCCC(=O)OCC1(CO)CCC(=O)O1 (stereo not given) |  | 0.096 | 
CCCCCCCC/C=C1/CC([C@H](CO)OC(=O)CC(C(C)C)C(C)C)OC1=O (stereo not given in full) | 0.565 |  | 
